Laboratory results reported in ChEMBL document CHEMBL1667864, “Synthesis and biological assay of 4-aryl-6-chloro-quinoline derivatives as novel non-nucleoside anti-HBV agents” (Bioorg Med Chem, 2011).

Legend:
Hepatitis B virus [1] = experiment: Antiviral activity against HBV infected in human HepG 2.215 cells assessed as inhibition of HBeAg secretion by ELISA; assay type: functional, organism-based; conditions: HepG2.2.15
[2] = Cytotoxicity against human HepG2(2.2.15) cells; assay type: cell-based
[3] = Selectivity index, CC50 for human HepG 2.215 cells to IC50 for HBV infected in human HepG 2.215 cells assessed as inhibition of HBeAg secretion; assay type: functional
In short: (§1)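 SI calculated as CC₅₀ (concentration killing 50% of HepG 2.2.15 cells) divided by IC₅₀ (50% inhibition of HBV DNA replication, HBeAg or HBsAg secretion).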

Hepatitis B virus [4] = experiment: Antiviral activity against HBV infected in human HepG 2.215 cells assessed as inhibition of HBsAg secretion by ELISA; assay type: functional, organism-based; conditions: HepG2.2.15
[5] = Selectivity index, CC50 for human HepG 2.215 cells to IC50 for HBV infected in human HepG 2.215 cells assessed as inhibition of DNA replication; assay type: functional; in short: as §1
[6] = Selectivity index, CC50 for human HepG 2.215 cells to IC50 for HBV infected in human HepG 2.215 cells assessed as inhibition of HBsAg secretion; assay type: functional; in short: as §1
Hepatitis B virus [7] = experiment: Antiviral activity against HBV infected in human HepG 2.215 cells assessed as inhibition of DNA replication by RT-PCR analysis; assay type: functional, organism-based; conditions: HepG2.2.15
In short: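 HepG 2.2.15 cells were seeded at 5 × 10⁵ per well, with medium changed every 2 days. After 6 days, compounds were added and fresh medium was fed every other day for another 6 days. Total DNA was isolated from collected cells, and HBV DNA was quantified by real-time PCR. IC₅₀ is the concentration giving 50% inhibition of HBV DNA replication.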

| SMILES | IC50 (Hepatitis B virus [1]) [µM] | IC50 (Hepatitis B virus [4]) [µM] | IC50 (Hepatitis B virus [7]) [µM] | CC50 [2] [µM] | Selectivity Index [3] | Selectivity Index [5] | Selectivity Index [6] |
| --- | --- | --- | --- | --- | --- | --- | --- |
| [N-]=[N+]=NCCc1c(Cl)nc2ccc(Cl)cc2c1-c1ccccc1Cl | > 2510 | > 2510 | 16.6 | > 2510 | – | >151.4 | – |
| CC(C)(C)[Si](OCCc1c(Nn2nnc3ccccc32)nc2ccc(Cl)cc2c1-c1ccccc1Cl)(c1ccccc1)c1ccccc1 | > 1250 | > 1250 | 4.4 | > 1250 | – | >284.5 | – |
| CC(C)(C)[Si](OCCc1c(OCc2c(F)cccc2F)nc2ccc(Cl)cc2c1-c1ccccc1Cl)(c1ccccc1)c1ccccc1 | > 1870 | > 1870 | > 1870 | > 1870 | – | – | – |
| CC(C)(C)[Si](OCCc1c(N2CCOCC2)nc2ccc(Cl)cc2c1-c1ccccc1Cl)(c1ccccc1)c1ccccc1 | > 1200 | > 1200 | > 1200 | > 1200 | – | – | – |
| OCCc1c(N2CCNCC2)nc2ccc(Cl)cc2c1-c1ccccc1Cl | > 5 | > 5 | > 5 | < 5 | <1 | – | <1 |
| CS(=O)(=O)OCCc1c(Cl)nc2ccc(Cl)cc2c1-c1ccccc1Cl | 647 | 1020 | > 882 | 882 | >1.4 | – | <1 |
| [N-]=[N+]=NCCc1c(N=[N+]=[N-])nc2ccc(Cl)cc2c1-c1ccccc1Cl | > 2480 | > 2480 | 4.5 | > 2480 | – | >551.2 | – |
| ClCCc1c(Cl)nc2ccc(Cl)cc2c1-c1ccccc1Cl | > 1400 | > 1400 | 19 | > 1400 | – | >73.8 | – |
| CC(C)(C)[Si](OCCc1c(OCc2c(Cl)cccc2Cl)nc2ccc(Cl)cc2c1-c1ccccc1Cl)(c1ccccc1)c1ccccc1 | > 1030 | > 1030 | > 1030 | > 1030 | – | – | – |
| C[C@H](Cn1cnc2c(N)ncnc21)OCP(=O)(O)O [TENOFOVIR ANHYDROUS] | – | 1450 | 0.54 | > 1740 | >1.5 | >3222 | >1.2 |
| CC(C)(C)[Si](OCCc1c(N2CCCCC2)nc2ccc(Cl)cc2c1-c1ccccc1Cl)(c1ccccc1)c1ccccc1 | > 969 | > 969 | 6.7 | > 969 | – | >143.7 | – |

The remaining compounds from weak to strong by IC50 (Hepatitis B virus [4]), led by results:

| IC50 (Hepatitis B virus [1]) [µM] | IC50 (Hepatitis B virus [4]) [µM] | IC50 (Hepatitis B virus [7]) [µM] | SMILES | CC50 [2] [µM] | Selectivity Index [3] | Selectivity Index [5] | Selectivity Index [6] |
| --- | --- | --- | --- | --- | --- | --- | --- |
| 767 | 454 | > 1560 | CC(C)(C)[Si](OCCc1c(OS(=O)(=O)C(F)(F)F)nc2ccc(Cl)cc2c1-c1ccccc1Cl)(c1ccccc1)c1ccccc1 | > 1560 | 2 | – | >3.4 |
| > 1590 | 323 | > 1590 | OCCc1c(N2CCOCC2)nc2ccc(Cl)cc2c1-c1ccccc1Cl | > 1590 | – | – | >4.9 |
| 70.9 | 147 | 6.1 | CC(=O)OCCc1c(Cl)nc2ccc(Cl)cc2c1-c1ccccc1Cl | 116 | <1 | 19.1 | <1 |
| 340 | 70.2 | 72.1 | O=c1[nH]c2ccc(Cl)cc2c(-c2ccccc2Cl)c1CCO | 388 | 1.1 | 5.4 | 5.5 |
| > 2710 | 66.3 | 6.9 | COc1nc2ccc(Cl)cc2c(-c2ccccc2Cl)c1CCO | 141 | <1 | 20.5 | 2.1 |
| 11.3 | 45.3 | 9.8 | OCCc1c(Cl)nc2ccc(Cl)cc2c1-c1ccccc1Cl | 42.5 | 3.8 | 4.3 | <1 |
| 1630 | 43.5 | 4.8 | OCCc1c(OCc2c(F)cccc2F)nc2ccc(Cl)cc2c1-c1ccccc1Cl | 109 | <1 | 22.7 | 2.5 |
| 111 | 37.7 | 8.3 | OCCc1c(Nn2nnc3ccccc32)nc2ccc(Cl)cc2c1-c1ccccc1Cl | 82.4 | <1 | 10 | 2.2 |
| 50 | 37.5 | 151 | OCCc1c(N2CCCCC2)nc2ccc(Cl)cc2c1-c1ccccc1Cl | 155 | 3.1 | 1 | 4.1 |
| > 1170 | 18.8 | 42.8 | CC(C)(C)[Si](OCCc1c(N2CCNCC2)nc2ccc(Cl)cc2c1-c1ccccc1Cl)(c1ccccc1)c1ccccc1 | < 18.8 | <1 | <4.43 | <1 |
| 12.2 | 18.2 | 17.7 | OCCc1c(OCc2c(Cl)cccc2Cl)nc2ccc(Cl)cc2c1-c1ccccc1Cl | 38.5 | 3.2 | 2.2 | 2.1 |
| 367 | 16.5 | 6.8 | CS(=O)(=O)OCCc1c(OS(C)(=O)=O)nc2ccc(Cl)cc2c1-c1ccccc1Cl | 804 | 2.2 | 118.2 | 48.6 |
